Source: ChEMBL document CHEMBL1125290, “Bis basic substituted diaminobenzobisthiazoles as potential antiarthritic agents” (1992)

How the values were obtained:
Type in all cases: functional
[1] = tested on: Rattus norvegicus; experiment: Antiinflammatory activity against D-adjuvant arthritis in injected rat paw at the dose of 50 mg/kg by oral administration
[2] = tested on: Rattus norvegicus; experiment: Antiinflammatory activity against D-adjuvant arthritis in uninjected rat paw at the dose of 50 mg/kg by oral administration
Procedure, shortened: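 Rat developing adjuvant arthritis screen with oral dosing on a prophylactic protocol. Percent change in body weight versus untreated animals was recorded as a preliminary toxicity sign. Significance was assessed against controls by two-tailed Student's t test, p < 0.05.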

[3] = species: Rattus norvegicus; experiment: Antiinflammatory activity in D-adjuvant induced arthritis in rat measured by the change in body weight; design: concentration or dose not given beside the values
[4] = tested on: Rattus norvegicus; experiment: Antiinflammatory activity against carrageenan induced rat paw edema (CPE), dosed orally
Procedure, shortened: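 Male Sprague–Dawley rats (150 ± 10 g), five per group. Compound or vehicle given orally in 0.5% methylcellulose 1 h before subplantar injection of 0.1 mL 1% carrageenan in saline into the right hind paw. Paw volume measured by mercury displacement before dosing and 3 h after carrageenan; the difference is the edema volume. ANOVA with Dunnett's t test.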

SMILES | inhibition in vivo at 50 mg/kg [1] | inhibition in vivo at 50 mg/kg [2] | Activity [3] | Inhibition [4]
CC1CCCC1NCC(=O)Nc1nc2cc3nc(NC(=O)CNC4CCCC4C)sc3cc2s1 (centres undefined) | 0% | 0% | -22% | 36%
CCOC(=O)c1c2sc(NC(=O)CN(CC)CC)nc2c(Cl)c2nc(NC(=O)CN(CC)CC)sc12 | 0% | 0% | -16% | 5%
CC(C)N(CC(=O)Nc1nc2cc3nc(NC(=O)CN(C(C)C)C(C)C)sc3cc2s1)C(C)C | 0% | 0% | -5% | 0%
CCN(CC)CC(=O)Nc1nc2cc3nc(NC(=O)CN(CC)CC)sc3c(Br)c2s1 | 80% | 100% | -45% | 0%
CC(=O)c1ccc(N2CCN(CC(=O)Nc3nc4cc5nc(NC(=O)CN6CCN(c7ccc(C(C)=O)cc7)CC6)sc5cc4s3)CC2)cc1 | 0% | 0% | -7% | 40%
CC1CCN(CC(=O)Nc2nc3cc4nc(NC(=O)CN5CCC(C)CC5)sc4cc3s2)CC1 | 70% | 100% | -26% | 20%
O=C(CN1CCSC1)Nc1nc2cc3nc(NC(=O)CN4CCSC4)sc3cc2s1 | 26% | 27% | 11% | 11%
O=C(CNc1ccccc1)Nc1nc2cc3nc(NC(=O)CNc4ccccc4)sc3cc2s1 | 0% | 0% | -11% | 0%
CCOCCN(CCOCC)CC(=O)Nc1nc2cc3nc(NC(=O)CN(CCOCC)CCOCC)sc3cc2s1 | 16% | 21% | 0% | 0%
O=C(CN1CCN(c2ccccn2)CC1)Nc1nc2cc3nc(NC(=O)CN4CCN(c5ccccn5)CC4)sc3cc2s1 | 0% | 16% | -2% | 9%
CC(C)NCC(=O)Nc1nc2cc3nc(NC(=O)CNC(C)C)sc3cc2s1 | 9% | 11% | 7% | 28%
CCOC(=O)c1c2nc(NC(=O)CN(CC)CC)sc2cc2sc(NC(=O)CN(CC)CC)nc12 | 7% | 0% | -9% | 32%
CCN(CC)CC(=O)Nc1nc2cc3nc(NC(=O)CN(CC)CC)sc3c([N+](=O)[O-])c2s1 | 11% | 12% | -16% | 23%
CCN(CC)CCCC(C)Nc1nc2cc3nc(NC(C)CCCN(CC)CC)sc3cc2s1 (centres undefined) | 0% | 0% | -17% | 0%
O=C(CN1CCN(c2cccc(C(F)(F)F)c2)CC1)Nc1nc2cc3nc(NC(=O)CN4CCN(c5cccc(C(F)(F)F)c5)CC4)sc3cc2s1 | 39% | 73% | 4% | 0%
O=C(CN1CCN(c2ccccc2)CC1)Nc1nc2cc3nc(NC(=O)CN4CCN(c5ccccc5)CC4)sc3cc2s1 | 40% | 56% | 1% | 0%
CCOC(=O)CN1CCN(CC(=O)Nc2nc3cc4nc(NC(=O)CN5CCN(CC(=O)OCC)CC5)sc4cc3s2)CC1 | 0% | 0% | -11% | 14%
COc1cc2nc(N)sc2c2nc(N)sc12 | 34% | 35% | -29% | 43%

SMILES | inhibition in vivo at 50 mg/kg [1] | inhibition in vivo at 50 mg/kg [2] | Activity [3] | Inhibition [4]
CN1CCN(CC(=O)Nc2nc3cc4nc(NC(=O)CN5CCN(C)CC5)sc4cc3s2)CC1 | 0% | 0% | -25% | 28%
CCN(CC)CC(=O)Nc1nc2c(C)c3nc(NC(=O)CN(CC)CC)sc3c(Cl)c2s1 | 42% | 16% | -37% | 18%
O=C(CN1CCCC(CO)C1)Nc1nc2cc3nc(NC(=O)CN4CCCC(CO)C4)sc3cc2s1 (centres undefined) | 25% | 47% | -4% | 16%
O=C(CNC1CCCCC1)Nc1nc2cc3nc(NC(=O)CNC4CCCCC4)sc3cc2s1 | 3% | 59% | 8% | 20%
CCN(CC)CC(=O)Nc1nc2cc3nc(NC(=O)CN(CC)CC)sc3c(N)c2s1 | 26% | 38% | -35% | 53%
CCN(CC)CC(=O)Nc1nc2cc3nc(NC(=O)CN(CC)CC)sc3c(OC)c2s1 | 19% | 0% | 10% | 17%
CCOC(=O)c1c2sc(NC(=O)CN(CC)CC)nc2c(C)c2nc(NC(=O)CN(CC)CC)sc12 | 15% | 50% | -12% | 35%
O=C(CNC1CCCC1)Nc1nc2cc3nc(NC(=O)CNC4CCCC4)sc3cc2s1 | 43% | 70% | 10% | 13%
CCN(CC)CC(=O)N(C)c1nc2c(ccc3sc(N(C)C(=O)CN(CC)CC)nc32)s1 | 0% | 34% | 4% | 21%
O=C(CN1CCN(c2ccc(F)cc2)CC1)Nc1nc2cc3nc(NC(=O)CN4CCN(c5ccc(F)cc5)CC4)sc3cc2s1 | 41% | 79% | 12% | 11%
Cc1c2nc(N)sc2c(C(=O)[O-])c2sc(N)nc12.[Na+] | 7% | 0% | -15% | 22%
CCNC(=O)Nc1nc2cc3nc(NC(=O)NCC)sc3cc2s1 | 0% | 15% | -1% | 6%
CC1CCC(NCC(=O)Nc2nc3cc4nc(NC(=O)CNC5CCC(C)C5)sc4cc3s2)C1 (centres undefined) | 11% | 30% | -7% | 11%
CC1CC(C)CN(CC(=O)Nc2nc3cc4nc(NC(=O)CN5CC(C)CC(C)C5)sc4cc3s2)C1 (centres undefined) | 29% | 11% | -3% | 15%
CCN(CC)CC(=O)Nc1nc2c(Cl)c3nc(NC(=O)CN(CC)CC)sc3c(-c3ccccc3)c2s1 | 13% | 7% | -6% | 35%
CCOC(=O)N1CCN(CC(=O)Nc2nc3cc4nc(NC(=O)CN5CCN(C(=O)OCC)CC5)sc4cc3s2)CC1.Cl.Cl | 26% | 60% | -17% | 17%
CCCN(CCC)CC(=O)Nc1nc2cc3nc(NC(=O)CN(CCC)CCC)sc3cc2s1.Cl.Cl | 29% | 47% | -11% | 46%
CCN(CC)CC(=O)Nc1nc2c(Cl)c3nc(NC(=O)CN(CC)CC)sc3c(C#N)c2s1.Cl.Cl | 80% | 100% | -35% | 19%
